Results on 16 compounds are retold here after paper PMC4014002 (The FEBS journal, 2014).

Usually Kd stands for the equilibrium constant for the complex coming apart. As a reminder, the Ki is the dissociation constant of the complex between target and ligand, obtained from inhibition or displacement.

The target of test [1] is T1, human L-FABP T94A variant (Homo sapiens, UniProt P07148, T94A).
T1 sequence (P07148 1-127 T94A): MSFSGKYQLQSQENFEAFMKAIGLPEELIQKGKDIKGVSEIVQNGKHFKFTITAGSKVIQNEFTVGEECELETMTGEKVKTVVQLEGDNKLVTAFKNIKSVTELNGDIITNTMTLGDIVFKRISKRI
Nature of the test: Circular dichroism, ligand-induced secondary structure change. The conditions noted are these: T94A 0.5 μM, 5 μM ligand, CD. The method, boiled down:
(§1)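 Recombinant delipidated L-FABP (0.5 μM, by amino acid analysis) in 10 mM potassium phosphate pH 7.4. Ligand added to 5 μM from a 500 μM ethanol stock, giving 1% ethanol final. Stirred 10 min at 25 °C, then scanned 185–250 nm. Ten scans were averaged, buffer/ligand/ethanol background subtracted and smoothed. Secondary structure was analysed by CONTIN against the SDP48 reference set, and % change was taken relative to protein alone.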
In general terms: CD spectra are sensitive to the conformation of chiral molecules.

Test [2] deals with T2, rat L-FABP (Rattus norvegicus, UniProt P02692).
T2 sequence (P02692 1-127): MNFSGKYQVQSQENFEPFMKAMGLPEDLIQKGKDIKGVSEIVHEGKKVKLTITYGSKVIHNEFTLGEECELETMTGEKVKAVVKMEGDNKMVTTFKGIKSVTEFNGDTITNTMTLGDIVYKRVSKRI
The description is as above. As to conditions: rat L-FABP 0.5 μM, 5 μM ligand, CD. The method, boiled down: as §1

In test [3] the target is T3, human wild-type L-FABP T94T (Homo sapiens, UniProt P07148).
T3 sequence (P07148 1-127): T1 sequence (P07148 1-127 T94A) with A94T
The description is as above. The conditions noted are these: T94T 0.5 μM, 5 μM ligand, CD. The method, boiled down:
as §1

Test [4] has as its target T2, rat L-FABP. Nature of the test: ANS binding to L-FABP.
Test [5] addresses T1, human L-FABP T94A variant. The experiment in a line: ANS binding to L-FABP.
The target of test [6] is T3, human wild-type L-FABP T94T. Nature of the test: ANS binding to L-FABP.
A further test has as its target human L-FABP. As to conditions: human L-FABP bound one ANS; cited from earlier work.
Test [7] deals with T2, rat L-FABP. The experiment in a line: ANS displacement assay. It counts as binding. The essentials:
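Recombinant rat L-FABP (500nM, quantified by amino acid analysis) incubated 10 min with ANS (35μM) at pH 7.4, then titrated with small ligand aliquots. ANS emission scanned 410–600nm (380nm excitation). % ANS fluorescence remaining plotted vs ligand concentration gives EC50.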

Test [8] concerns the target T1, human L-FABP T94A variant. The experiment in a line: ANS displacement assay. Type of test: binding.
The target of test [9] is T3, human wild-type L-FABP T94T. Nature of the test: ANS displacement assay. Type of test: binding.
Test [10] has as its system L-FABP T94A variant human subjects. The conditions noted are these: cited from earlier work.
For the next test, the target named is T94T and T94A. As to conditions: cited from earlier work.
Setting [11] is: read-out: ANS Displacement – Ki, T94A 500nM, ANS 35μM, ND: no displacement.
The mark [12] stands for this setting: read-out: ANS Displacement – Ki, T94T 500nM, ANS 35μM, ND: no displacement.
The mark [13] stands for this setting: read-out: ANS Displacement – Ki, rat L-FABP 500nM, ANS 35μM, ND: no displacement.

Residue numbers refer to the chain shown, from its start. Values joined by “and” are separate entries in the source; they are usually repeats but may differ in a detail not shown here. Equal entries are not always repeated. Structures can show the parent of a compound that is named as a salt. Where two headings read alike, the source gives them in different places.

In the case of `CCCCCCCC/C=C\CCCCCCCC(=O)OC(CO)CO` [2-OMG, 2-oleoyl glycerol], the “change in secondary structure (L-FABP/ligand – L-FABP only)” value (from here on “change … (L-FABP/ligand – L-FABP only)”) (in test [1]; on rat L-FABP [2]; in [3]) was “no or only small changes” throughout.

Turning to `O=S(=O)(O)c1cccc2cccc(Nc3ccccc3)c12` [ANS, 1-anilinonaphthalene-8-sulfonic acid], the Kd is 2500 ± 200 nM at rat L-FABP [4], 2400 ± 100 nM in test [5], 2300 ± 100 nM in test [6] and 2000 nM at human L-FABP. Further, the figures for the “Fluorescence emission Maximum” value (on rat L-FABP [4] (ANS bound to rat L-FABP); in test [5] (ANS bound to T94A); in test [6] (ANS bound to T94T)) were 477 nm, 480 nm and 480 nm, respectively. For the same compound, the Bmax on rat L-FABP [4] (forward titration, 500nM rat L-FABP) was 1.4 and 1.42 ± 0.01. The “A.U./nM when fully bound (ANS fluorescence intensity/nM)” value at rat L-FABP [4] (reverse titration, ANS 100nM, rat L-FABP) is 0.8 A.U./nM and 0.78 ± 0.02 A.U./nM; in test [5] (reverse titration, ANS 100nM, T94A) it was 1.0 A.U./nM and 0.98 ± 0.04 A.U./nM; in test [6] (reverse titration, ANS 100nM, T94T), 1.0 A.U./nM and 1.03 ± 0.01 A.U./nM.

Take `CCCCC/C=C\C/C=C\C/C=C\C/C=C\CCCC(=O)O` [Arachidonic acid, arachidonic acid]: the Ki at rat L-FABP [7] was found to be 110 ± 6 nM; in test [8] it was 108 ± 6 nM; in [9] it was 113 ± 6 nM. Besides, the “change … (L-FABP/ligand – L-FABP only)” value in [1] is under 8%.

Take `CC/C=C\C/C=C\C/C=C\C/C=C\C/C=C\C/C=C\CCC(=O)O` [Docosahexaenoic acid, cis-4,7,10,13,16,19-docosahexaenoic acid]: the Ki came out at 81 ± 15 nM on rat L-FABP [7], 65 ± 9 nM in [8] and 72 ± 5 nM in [9].

Turning to `CCC=CCC=CCC=CCC=CC/C=C\CCCC(=O)O` [Eicosapentaenoic acid, cis-5,8,11,14,17-eicosapentaenoic acid], the Ki at rat L-FABP [7] stood at 240 ± 30 nM; in test [8], 190 ± 10 nM; in [9], 200 ± 30 nM.

Take `CCCCCCCC/C=C\CCCCCCCC(=O)OC[C@@H](O)COP(=O)(O)O` [LPA, Oleoyl-L-α-lysophosphatidic acid sodium salt]: the Ki came to 36 ± 4 nM in test [8] (setting [11]) and 52 ± 7 nM in test [9] (setting [12]).

As to `CCCCC/C=C\C/C=C\CCCCCCCC(=O)O` [Linoleic acid, linoleic acid], the Ki stood at 81 ± 5 nM on rat L-FABP [7], 132 ± 3 nM in test [8] and 113 ± 5 nM in test [9].

Compound `CCCCCCCC/C=C\CCCCCCCC(=O)O` [Oleic acid, oleic acid] showed a Ki on rat L-FABP [7] of 43 ± 2 nM.

With `CCCCCCCC/C=C\CCCCCCCC(=O)SCCNC(=O)CCNC(=O)[C@H](O)C(C)(C)COP(=O)(O)OP(=O)(O)OC[C@H]1O[C@@H](n2cnc3c(N)ncnc32)[C@H](O)[C@@H]1OP(=O)(O)O` [Oleoyl CoA, Oleoyl Coenzyme A], the values for the Ki (on rat L-FABP [7] (setting [13]); in test [8] (setting [11]); in test [9] (setting [12])) were 2410 ± 120 nM, 1030 ± 20 nM and 1110 ± 40 nM, respectively.

In the case of `CCCCCCCC/C=C\CCCCCCCC(=O)O[C@@H](CO)COC(=O)CCCCCCCCCCCCCCC` [PODG, 1-palmitoyl-2-oleoyl-sn-glycerol], the “change … (L-FABP/ligand – L-FABP only)” value (in test [1]; on rat L-FABP [2]; in [3]) was “no or only small changes” each time.

For `CCCCCCCC/C=C\CCCCCCCC(=O)O[C@H](COC(=O)CCCCCCCCCCCCCCC)COP(=O)(O)O` [POPA, 1-palmitoyl-2-Oleoyl-sn-Glycero-3-Phosphate monosodium salt], the Ki at rat L-FABP [7] (setting [13]) worked out at 9100 ± 800 nM; in test [8] (setting [11]), 2800 ± 200 nM; in test [9] (setting [12]) it was 2800 ± 300 nM.

With `CCCCCCCCCCCCCCCC(=O)O` [Palmitic acid, palmitic acid], the Ki was found to be 48 ± 1 nM on rat L-FABP [7], 43 ± 1 nM in test [8] and 38 ± 1 nM in test [9].

Take `CCCCCCCCCCCCCCCCCC(=O)O` [Stearic acid]: the results for the Ki (at rat L-FABP [7]; in test [8]; in [9]) were 37 ± 4 nM, 28 ± 1 nM and 29 ± 2 nM, respectively.

In the case of `CC(C)OC(=O)C(C)(C)Oc1ccc(C(=O)c2ccc(Cl)cc2)cc1` [fenofibrate], the “lowering of elevated plasma triglyceride to basal levels” value in test [10] is “less effective in lowering elevated plasma triglyceride to basal levels”.

`CC(C)(Oc1ccc(C(=O)c2ccc(Cl)cc2)cc1)C(=O)O` [fenofibric acid]: the “Ki, T94T compared with T94A” value at T94T and T94A is on record as “same (or similar) Ki”.

For `CC(C)CCC[C@@H](C)CCC[C@@H](C)CCCC(C)CC(=O)O` (stereo partly drawn) [phytanic acid], the “Ki, T94T compared with T94A” value on T94T and T94A is listed as “same (or similar) Ki”.
